Measurements as given in article PMC5955861 (Oncogene, 2018).
Read-outs that look alike come from different tables or passages of the source.

What was measured:
[1] = tested on: MV-4-11B; assay: alamarBlue cell proliferation assay; assay type: cell-based, human; conditions: MV-4-11B cells
Summary of the method: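 Cell lines from ATCC or DSMZ were cultured per supplier's instructions and STR-authenticated. MV-4-11B is a clone of MV-4-11 carrying heterozygous TP53 c.742C>T (p.R248W). Cells were exposed to test compound in 96-well format, and viability was read after incubation with alamarBlue.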

[2] = tested on: p-Ser2 POL-II in MV-4-11B cells; assay: p-Ser2 POL-II custom MSD assay; assay type: cell-based; conditions: 5 µM LDC000067, 2 h
Summary of the method: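 MV-4-11B cells were treated for 2 h with single agents or their combination. Phospho-Ser2 RNA Pol II was quantified with a custom Meso Scale Discovery multi-array assay.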

[3] = tested on: THP-1 AML cells; assay: disseminated AML xenograft efficacy study; assay type: in vivo, CIEA-NOG mice; conditions: decitabine twice per week, 0.5 mg/kg i.p.

Compound: Cc1sc2c(c1C)C(c1ccc(Cl)cc1)=N[C@@H](CC(=O)OC(C)(C)C)c1nnc(C)n1-2 [JQ1, reference compound]
- EC50 ([1]; read-out: anti-proliferative EC50, biologically equivalent concentrations): 200 nM

Compound: COc1ccccc1-c1cc(Nc2cccc(CS(N)(=O)=O)c2)ncn1 [LDC000067, reference compound]
- EC50 [1]: 5000 nM
- p-Ser2 POL-II levels [2]: ~ 64 % of control

Compound: Nc1ncn([C@H]2C[C@H](O)[C@@H](CO)O2)c(=O)n1 [decitabine, reference compound]
- survival prolongation [3]: 26 days
